Measured values as given in ChEMBL document CHEMBL1145027, “Design and synthesis of statine-based cell-permeable peptidomimetic inhibitors of human beta-secretase” (J Med Chem, 2003).
Where a SMILES comes first, the peptide text is derived from it. [ ]: non-standard residue; d: D form. Sta = CC(C)C[C@H](N)[C@@H](O)CC(=O)O

system: HEK293; assay: Inhibition of A beta-secretion in transfected human embryonic kidney (HEK293) cells; type: functional, cell-based
Method in brief: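 Transfected HEK-293 cells incubated with inhibitor; Aβ secretion measured and EC50 taken as the concentration giving 50% inhibition of Aβ production.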

Compound	EC50
COC(=O)[C@@H]1CC(NC(=O)[C@H](NC(=O)C[C@H](O)[C@@H](Cc2cc(F)cc(F)c2)NC(=O)C(O)c2ccccc2-c2ccccc2)C(C)C)C[C@H](C(=O)OC)C1 (single isomer, unassigned; isomer 1)	4 µM
COC(=O)[C@@H]1CC(NC(=O)[C@H](NC(=O)C[C@H](O)[C@@H](Cc2cc(F)cc(F)c2)NC(=O)C(O)c2ccccc2-c2ccccc2)C(C)C)C[C@H](C(=O)OC)C1 (single isomer, unassigned; isomer 2)	> 10 µM

molecular target: Beta-secretase 1 (Homo sapiens, UniProt P56817); assay: Inhibition of human beta-secretase (BACE) in MBP-C125 assay
Sequence (P56817 whole entry, the tested form may be a part): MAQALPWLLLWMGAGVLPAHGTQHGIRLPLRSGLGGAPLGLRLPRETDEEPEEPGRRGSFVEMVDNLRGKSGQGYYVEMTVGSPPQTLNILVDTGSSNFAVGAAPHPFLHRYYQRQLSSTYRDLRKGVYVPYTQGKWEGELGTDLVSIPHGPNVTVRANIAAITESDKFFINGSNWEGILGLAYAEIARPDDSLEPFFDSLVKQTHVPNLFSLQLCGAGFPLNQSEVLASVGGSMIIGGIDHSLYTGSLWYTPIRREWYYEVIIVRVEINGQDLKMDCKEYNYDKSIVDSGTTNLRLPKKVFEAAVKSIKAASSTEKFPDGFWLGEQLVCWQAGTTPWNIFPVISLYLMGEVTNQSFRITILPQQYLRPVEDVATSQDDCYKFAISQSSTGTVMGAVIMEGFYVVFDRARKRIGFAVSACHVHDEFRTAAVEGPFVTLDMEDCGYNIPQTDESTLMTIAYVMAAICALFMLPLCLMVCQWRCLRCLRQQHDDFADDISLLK
Method in brief: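 BACE activity measured with maltose-binding protein fused C-125 (MBP-C125) substrate; IC50 taken as the concentration giving 50% inhibition of enzyme activity, averaged from two or more runs.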

Compound	IC50
CC(C)C[C@H](NC(=O)C(O)c1cccc2ccccc12)[C@@H](O)CC(=O)N[C@H](C(=O)NC1C[C@@H](C(=O)O)C[C@@H](C(=O)O)C1)C(C)C (stereo partly specified)	3 µM
CC(C)CC(NC(=O)c1ccc2ccccc2c1)[C@@H](O)CC(=O)N[C@@H](C(=O)N[C@H](C)C(=O)N[C@H](CCC(=O)O)C(=O)N[C@H](Cc1ccccc1)C(=O)O)C(C)C (stereo partly specified)	48 µM
CSCC[C@H](NC(=O)[C@@H](NC(=O)OC(C)(C)C)C(C)C)C(=O)NC(CC(C)C)[C@@H](O)CC(=O)N[C@@H](C(=O)NCc1ccc(C(=O)O)cc1)C(C)C (stereo partly specified)	4 µM
CC(C)CC(NC(=O)Cc1ccccc1)[C@@H](O)CC(=O)N[C@@H](C(=O)N[C@H](C)C(=O)N[C@H](CCC(=O)O)C(=O)N[C@H](Cc1ccccc1)C(=O)O)C(C)C (stereo partly specified)	130 µM
CSCC[C@H](NC(=O)[C@@H](NC(=O)OC(C)(C)C)C(C)C)C(=O)NC(CC(C)C)[C@@H](O)CC(=O)N[C@@H](C(=O)NCc1ccncc1)C(C)C (stereo partly specified)	> 100 µM
CO[C@H](C(=O)NC(CC(C)C)[C@@H](O)CC(=O)N[C@@H](C(=O)N[C@H](C)C(=O)N[C@H](CCC(=O)O)C(=O)N[C@H](Cc1ccccc1)C(=O)O)C(C)C)c1ccccc1 (stereo partly specified)	28 µM
COc1cc(CC(=O)NC(CC(C)C)[C@@H](O)CC(=O)N[C@@H](C(=O)N[C@H](C)C(=O)N[C@H](CCC(=O)O)C(=O)N[C@H](Cc2ccccc2)C(=O)O)C(C)C)cc(OC)c1OC (stereo partly specified)	94 µM
COC(=O)CCCCC(=O)NC(CC(C)C)[C@@H](O)CC(=O)N[C@@H](C(=O)N[C@H](C)C(=O)N[C@H](CCC(=O)O)C(=O)N[C@H](Cc1ccccc1)C(=O)O)C(C)C (stereo partly specified)	50 µM
CSCC[C@H](NC(=O)[C@@H](NC(=O)OC(C)(C)C)C(C)C)C(=O)NC(CC(C)C)[C@@H](O)CC(=O)N[C@@H](C(=O)NCc1ccccc1)C(C)C (stereo partly specified)	> 200 µM
CC(C)C[C@H](NC(=O)C(O)c1ccccc1Br)[C@@H](O)CC(=O)N[C@H](C(=O)NCc1ccc(C(=O)O)cc1)C(C)C (stereo partly specified)	40 µM
CSCC[C@H](NC(=O)[C@@H](NC(=O)OC(C)(C)C)C(C)C)C(=O)NC(CC(C)C)[C@@H](O)CC(=O)N[C@@H](C(=O)NCc1ccc2c(c1)OCO2)C(C)C (stereo partly specified)	> 100 µM
CSCC[C@H](NC(=O)[C@@H](NC(=O)OC(C)(C)C)C(C)C)C(=O)NC(CC(C)C)[C@@H](O)CC(=O)N[C@@H](C(=O)NO)C(C)C (stereo partly specified)	94 µM
CC(C)CC(NC(=O)C(O)c1ccccc1Br)[C@@H](O)CC(=O)N[C@@H](C(=O)N[C@H](C)C(=O)N[C@H](CCC(=O)O)C(=O)N[C@H](Cc1ccccc1)C(=O)O)C(C)C (stereo partly specified)	3 µM
CC(C)CC(NC(=O)C(O)c1ccccc1Oc1ccccc1)[C@@H](O)CC(=O)N[C@@H](C(=O)N[C@H](C)C(=O)N[C@H](CCC(=O)O)C(=O)N[C@H](Cc1ccccc1)C(=O)O)C(C)C (stereo partly specified)	14 µM
COC(=O)CCCNC(=O)[C@H](NC(=O)C[C@H](O)C(CC(C)C)NC(=O)[C@H](CCSC)NC(=O)[C@@H](NC(=O)OC(C)(C)C)C(C)C)C(C)C (stereo partly specified)	47 µM
CCCCNC(=O)[C@H](NC(=O)C[C@H](O)C(CC(C)C)NC(=O)[C@H](CCSC)NC(=O)[C@@H](NC(=O)OC(C)(C)C)C(C)C)C(C)C (stereo partly specified)	> 200 µM
CCCCOc1ccc(C(=O)NC(CC(C)C)[C@@H](O)CC(=O)N[C@@H](C(=O)N[C@H](C)C(=O)N[C@H](CCC(=O)O)C(=O)N[C@H](Cc2ccccc2)C(=O)O)C(C)C)cc1 (stereo partly specified)	27 µM
CO[C@](C)(C(=O)NC(CC(C)C)[C@@H](O)CC(=O)N[C@@H](C(=O)N[C@H](C)C(=O)N[C@H](CCC(=O)O)C(=O)N[C@H](Cc1ccccc1)C(=O)O)C(C)C)c1ccccc1 (stereo partly specified)	41 µM
CC(C)C[C@H](NC(=O)C(O)c1cccc2ccccc12)[C@@H](O)CC(=O)N[C@H](C(=O)NCc1ccc(C(=O)O)cc1)C(C)C (stereo partly specified)	50 µM
CC(C)CC(NC(=O)Cc1cccc2ccccc12)[C@@H](O)CC(=O)N[C@@H](C(=O)N[C@H](C)C(=O)N[C@H](CCC(=O)O)C(=O)N[C@H](Cc1ccccc1)C(=O)O)C(C)C (stereo partly specified)	42 µM
CSCC[C@H](NC(=O)[C@@H](NC(=O)OC(C)(C)C)C(C)C)C(=O)NC(CC(C)C)[C@@H](O)CC(=O)N[C@@H](C(=O)NCCC(=O)O)C(C)C (stereo partly specified)	30 µM
CC(C)CC(NC(=O)C(O)c1ccccc1OCc1ccccc1)[C@@H](O)CC(=O)N[C@@H](C(=O)N[C@H](C)C(=O)N[C@H](CCC(=O)O)C(=O)N[C@H](Cc1ccccc1)C(=O)O)C(C)C (stereo partly specified)	11 µM
CSCC[C@H](NC(=O)[C@@H](NC(C)=O)C(C)C)C(=O)N[C@@H](CC(C)C)[C@@H](O)CC(=O)N[C@H](C(=O)N[C@@H](C)C(=O)N[C@@H](CCC(=O)O)C(=O)N[C@@H](Cc1ccccc1)C(=O)O)C(C)C (Ac-VM[Sta]VAEF-OH)	0.3 µM
COC(=O)[C@@H]1CC(NC(=O)[C@H](NC(=O)C[C@H](O)[C@@H](Cc2cc(F)cc(F)c2)NC(=O)C(O)c2ccccc2-c2ccccc2)C(C)C)C[C@H](C(=O)OC)C1 (single isomer, unassigned; isomer 1)	0.12 µM
COC(=O)[C@@H]1CC(NC(=O)[C@H](NC(=O)C[C@H](O)[C@@H](Cc2cc(F)cc(F)c2)NC(=O)C(O)c2ccccc2-c2ccccc2)C(C)C)C[C@H](C(=O)OC)C1 (single isomer, unassigned; isomer 2)	10 µM

Second part, the compound after the results:

IC50	Compound
4 µM	CC(C)CC(NC(=O)C(O)c1cccc2ccccc12)[C@@H](O)CC(=O)N[C@@H](C(=O)N[C@H](C)C(=O)N[C@H](CCC(=O)O)C(=O)N[C@H](Cc1ccccc1)C(=O)O)C(C)C (stereo partly specified)
> 200 µM	CSCC[C@H](NC(=O)[C@@H](NC(=O)OC(C)(C)C)C(C)C)C(=O)NC(CC(C)C)[C@@H](O)CC(=O)N[C@@H](C(=O)NC1CCCCC1)C(C)C (stereo partly specified)
6 µM	CC(C)CC(NC(=O)C(O)c1cccc(Oc2ccccc2)c1)[C@@H](O)CC(=O)N[C@@H](C(=O)N[C@H](C)C(=O)N[C@H](CCC(=O)O)C(=O)N[C@H](Cc1ccccc1)C(=O)O)C(C)C (stereo partly specified)
4 µM	CSCC[C@H](NC(=O)[C@@H](NC(=O)OC(C)(C)C)C(C)C)C(=O)NC(CC(C)C)[C@@H](O)CC(=O)N[C@@H](C(=O)NCc1cccc(C(=O)O)c1)C(C)C (stereo partly specified)
56 µM	CC(C)CC(NC(=O)Cc1ccc(-c2ccccc2)cc1)[C@@H](O)CC(=O)N[C@@H](C(=O)N[C@H](C)C(=O)N[C@H](CCC(=O)O)C(=O)N[C@H](Cc1ccccc1)C(=O)O)C(C)C (stereo partly specified)
10 µM	COC(=O)[C@@H]1CC(NC(=O)[C@H](NC(=O)C[C@H](O)C(CC(C)C)NC(=O)[C@H](CCSC)NC(=O)[C@@H](NC(=O)OC(C)(C)C)C(C)C)C(C)C)C[C@H](C(=O)OC)C1 (stereo partly specified)
140 µM	CC(C)CC(NC(=O)Cc1ccc(F)cc1F)[C@@H](O)CC(=O)N[C@@H](C(=O)N[C@H](C)C(=O)N[C@H](CCC(=O)O)C(=O)N[C@H](Cc1ccccc1)C(=O)O)C(C)C (stereo partly specified)
28 µM	CC(C)Cc1ccc(C(=O)NC(CC(C)C)[C@@H](O)CC(=O)N[C@@H](C(=O)N[C@H](C)C(=O)N[C@H](CCC(=O)O)C(=O)N[C@H](Cc2ccccc2)C(=O)O)C(C)C)cc1 (stereo partly specified)
0.3 µM	CSCC[C@H](NC(=O)[C@@H](NC(=O)OC(C)(C)C)C(C)C)C(=O)NC(CC(C)C)[C@@H](O)CC(=O)N[C@@H](C(=O)NC1C[C@@H](C(=O)O)C[C@@H](C(=O)O)C1)C(C)C (stereo partly specified)
25 µM	CC(C)CC(NC(=O)CCCOc1ccccc1)[C@@H](O)CC(=O)N[C@@H](C(=O)N[C@H](C)C(=O)N[C@H](CCC(=O)O)C(=O)N[C@H](Cc1ccccc1)C(=O)O)C(C)C (stereo partly specified)
5 µM	CSCC[C@H](NC(=O)[C@@H](NC(=O)OC(C)(C)C)C(C)C)C(=O)NC(CC(C)C)[C@@H](O)CC(=O)N[C@@H](C(=O)NCc1cccc(OCC(=O)O)c1)C(C)C (stereo partly specified)
17 µM	CC(C)CC(NC(=O)[C@@H](O)c1ccccc1)[C@@H](O)CC(=O)N[C@@H](C(=O)N[C@H](C)C(=O)N[C@H](CCC(=O)O)C(=O)N[C@H](Cc1ccccc1)C(=O)O)C(C)C (stereo partly specified)
47 µM	CSCC[C@H](NC(=O)[C@@H](NC(=O)OC(C)(C)C)C(C)C)C(=O)NC(CC(C)C)[C@@H](O)CC(=O)N[C@@H](C(=O)NCCCC(=O)O)C(C)C (stereo partly specified)
140 µM	COC(=O)[C@@H]1CC(NC(=O)[C@@H](NC(=O)C[C@H](O)[C@H](CC(C)C)NC(=O)C(O)c2cccc3ccccc23)C(C)C)C[C@H](C(=O)OC)C1 (stereo partly specified)
